Assay results: article PMC8500941 (Molecular cell, 2021)
Entries after “also recorded” stand apart in the source; their conditions may differ.

Key:
DnaK [1] = conditions: from biochemical assays of this paper
W102 of DnaK = test: Tryptophan fluorescence assay; type: biochemical, Escherichia coli; conditions: for W102 fluorescence of D148 mutants (in words): ATP and ADP, compared with wild-type levels; for wavelength of maximal W102 fluorescence: 1 μM DnaK, buffer A pH 7.5, ~25°C, excitation 290 nm
How it was run: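 Protein: full-length DnaK with C-terminal His6, expressed in BB205 and purified by HisTrap then HiTrap Q. Protein (1 μM final) preincubated 2 min with 2 mM ATP or ADP in buffer A (25 mM Hepes-KOH pH 7.5, 100 mM KCl, 10 mM Mg(OAc)2). Emission 300–400 nm recorded at ~25°C. Spectra normalised to ADP peak = 1.0. ATP-versus-ADP peak-wavelength shift compared.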

[2] = tested on: dnaK deletion strain BB205 E. coli cells; test: Cell viability tests; type: cell-based, Escherichia coli; conditions: growth on LB agar at elevated temperature (37°C to 40°C), 20 μM IPTG
How it was run: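 DnaK-dependence test: pBB46 plasmids (ampR) carrying mutant dnaK transformed into BB205 (camR kanR). Fresh overnight culture from each fresh transformation, serially diluted, spotted on LB with 50 μg/ml ampicillin, 25 μg/ml kanamycin, 25 μg/ml chloramphenicol, 20 μM IPTG. Grown overnight at 37°C to 40°C, with control plates at 30°C. Viability scored from growth.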

[3] = tested on: yeast Ssa1 and E. coli DnaK; conditions: heat shock; ref Liu & Hendrickson, 2007; cited from earlier work
DnaK [4] = conditions: for ATP hydrolysis (in words): intrinsic / low peptide concentration, compared with WT; for kcat (ATP hydrolysis): single-turnover, constitutively stimulated state (k′ = kcat); for rate of ATP hydrolysis, basal: buffer A pH 7.5, single-turnover
DnaK [5] = conditions: from d with KD^0S 1.73 μM; 20°C

Substance: D148I
- allosteric state phenotype (in words) (DnaK [1]): exclusive stabilization of the restraining R-state alternative
- W102 fluorescence of D148 mutants (in words) (W102 of DnaK): quenched and blue-shifted to beyond wild-type levels
- chaperone activity / cell viability (in words) [2]: destroy chaperone activity

Substance: D148V
- W102 fluorescence of D148 mutants (in words) (W102 of DnaK): quenched and blue-shifted to beyond wild-type levels

Substance: I160D
- phenotype of mutants (in words) [3]: profoundly defective
- ATP hydrolysis (in words) (DnaK [4]): constitutively high ATPase activities

Substance: I483D
- phenotype of mutants (in words) [3]: profoundly defective
- KeqS = [R] / [S] (DnaK [5]): 0
- kcat (ATP hydrolysis) (DnaK [4]; 20°C): 0.00452 ± 0.000183 s⁻¹
- ATP hydrolysis (in words) (DnaK [4]): constitutively high ATPase activities
- chaperone activity / cell viability (in words) [2]: negligible chaperone activity; also recorded: destroy chaperone activity

Substance: N170D
- phenotype of mutants (in words) [3]: profoundly defective
- rate of ATP hydrolysis, basal (DnaK [4]; basal, 20°C): 0.37 min⁻¹
- enhancement of basal ATP hydrolysis over WT (DnaK [4]; basal, 20°C, versus WT): 31 fold

Substance: V389D
- phenotype of mutants (in words) [3]: profoundly defective

Substance: WT DnaK: full-length wild-type E. coli Hsp70 DnaK
- rate of ATP hydrolysis, basal (DnaK [4]; basal, 20°C): 0.012 min⁻¹
- wavelength of maximal W102 fluorescence (W102 of DnaK; 2 mM ADP): 342 nm
- wavelength of maximal W102 fluorescence (W102 of DnaK; 2 mM ATP): 335 nm
- W102 fluorescence change (in words) (W102 of DnaK; ATP as compared with ADP): quenched and blue shifted

Substance: WT∷NR: DnaK (residues 1–609) fused through a flexible linker to the NRLLLTG heptapeptide
- KeqS = [R] / [S] (DnaK [5]): 0
- kcat (ATP hydrolysis) (DnaK [4]; 20°C): 0.00455 ± 0.00013 s⁻¹
